# Test results as given in ChEMBL document CHEMBL1148652, “Design of potent, orally available antagonists of the transient receptor potential vanilloid 1. Structure-activity relationships of 2-piperazin-1-yl-1H-benzimidazoles” (J Med Chem, 2006).
# Values joined by “and” are separate entries in the source; they are usually repeats but may differ in a detail not shown here. Equal values may be shown once. Active and inactive are the calls of the source. The rule behind the calls is not given here.
# Assays:
# [1] = Oral bioavailability in Sprague-Dawley rat; format: ADME, organism-based; settings: in vivo
# [2] = Volume of distribution in Sprague-Dawley rat at 1 mg/kg, iv; format: ADME, organism-based; design: dose 1 mg/kg, route intravenous; settings: in vivo, read-out: Vdss
# [3] = target: T1, Transient receptor potential cation channel subfamily V member 1 (Rattus norvegicus, UniProt O35433); test: Antagonist activity against capsaicin-induced 45calcium ion uptake in CHO cells expressing rat TRPV1; format: functional, cell-based
# T1 sequence (O35433 whole entry): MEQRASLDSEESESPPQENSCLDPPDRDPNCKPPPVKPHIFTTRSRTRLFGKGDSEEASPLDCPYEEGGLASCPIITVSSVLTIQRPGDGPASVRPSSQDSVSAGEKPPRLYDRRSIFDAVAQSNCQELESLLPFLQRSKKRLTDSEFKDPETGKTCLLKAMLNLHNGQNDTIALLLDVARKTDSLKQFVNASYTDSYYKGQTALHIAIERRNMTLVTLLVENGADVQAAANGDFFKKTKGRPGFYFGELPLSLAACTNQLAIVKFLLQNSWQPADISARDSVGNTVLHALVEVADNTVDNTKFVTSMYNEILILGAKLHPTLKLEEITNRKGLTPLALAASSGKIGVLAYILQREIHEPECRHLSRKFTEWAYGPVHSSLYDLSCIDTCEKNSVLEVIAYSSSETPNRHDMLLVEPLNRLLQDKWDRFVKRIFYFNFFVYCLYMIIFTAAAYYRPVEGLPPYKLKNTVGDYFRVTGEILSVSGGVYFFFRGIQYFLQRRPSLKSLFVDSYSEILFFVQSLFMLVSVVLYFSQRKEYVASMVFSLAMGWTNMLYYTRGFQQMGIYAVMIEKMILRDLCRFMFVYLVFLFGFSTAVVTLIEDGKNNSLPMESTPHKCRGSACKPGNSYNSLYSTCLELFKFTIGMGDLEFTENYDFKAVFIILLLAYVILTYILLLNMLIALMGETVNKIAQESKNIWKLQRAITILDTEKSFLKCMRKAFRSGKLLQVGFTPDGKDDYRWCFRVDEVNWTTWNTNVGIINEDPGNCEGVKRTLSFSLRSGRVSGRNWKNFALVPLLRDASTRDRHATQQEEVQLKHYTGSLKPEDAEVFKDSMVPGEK
# Method in brief: (§1)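 CHO cells recombinantly expressing rat TRPV1; inhibition of 45Ca2+ uptake triggered by capsaicin or by acid, pH 5. Functional IC50 in nM, averaged over at least two independent experiments, each with three replicates per concentration.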
# [4] = Cmax in Sprague-Dawley rat at 5 mg/kg, po; format: ADME, organism-based; design: dose 5 mg/kg, route oral; settings: in vivo
# [5] = target: Transient receptor potential cation channel subfamily V member 1 (Rattus norvegicus) (UniProt O35433); test: Antinociceptive activity in po dosed Sprague-Dawley rat assessed as ability to block capsaicin-induced paw flinching; format: functional, organism-based
# Transient receptor potential cation channel subfamily V member 1 (Rattus norvegicus), sequence (O35433 whole entry): as above
# Method in brief: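 Rats dosed orally, then challenged with intraplantar capsaicin (0.5 µg/[…] per paw) to provoke flinching. Eight animals per group; ED50 taken from dose-response.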
# [6] = target: Transient receptor potential cation channel subfamily V member 1 (Rattus norvegicus) (UniProt O35433); test: Antinociceptive activity in Sprague-Dawley rat assessed as reversal of CFA-induced thermal hyperalgesia; format: functional
# Method in brief: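 Thermal hyperalgesia induced in rats by complete Freund's adjuvant; reversal assessed after oral dosing at 30 mg/kg.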
# [7] = Elimination half life in Sprague-Dawley rat at 1 mg/kg, iv; format: ADME, organism-based; design: dose 1 mg/kg, route intravenous; settings: in vivo
# [8] = Clearance in Sprague-Dawley rat at 1 mg/kg, iv; format: ADME, organism-based; design: dose 1 mg/kg, route intravenous; settings: in vivo
# [9] = Tmax in Sprague-Dawley rat at 5 mg/kg, po; format: ADME, organism-based; design: dose 5 mg/kg, route oral; settings: in vivo
# [10] = target: T1, Transient receptor potential cation channel subfamily V member 1; test: Antagonist activity against acid-induced 45calcium ion uptake in CHO cells expressing rat TRPV1 at pH5; format: functional, cell-based; method in brief: as §1
IC50 [3] [nM],IC50 [10],Compound,also measured
648,> 4000 nM,CC[C@@H]1CN(c2ncccc2C(F)(F)F)CCN1c1nc2cc(C(F)(F)F)ccc2[nH]1,–
1550,884 nM,FC(F)(F)c1cnc2nc(N3CCN(c4ncccc4C(F)(F)F)CC3)[nH]c2c1,–
26,22 nM,FC(F)(F)c1cc(-c2cc3ccccc3s2)c2nc(N3CCN(c4ncccc4C(F)(F)F)CC3)[nH]c2c1,–
104,75 nM,C[C@H]1CN(c2ncccc2Br)CCN1c1nc2c(-c3cc(F)c(F)c(F)c3)cc(C(F)(F)F)cc2[nH]1,–
> 5640,11900 nM,FC(F)(F)c1ccnc(N2CCN(c3nc4cc(C(F)(F)F)ccc4[nH]3)CC2)c1,–
461,652 nM,CC(O)c1cnc(N2CCN(c3nc4ccc(C(F)(F)F)cc4[nH]3)CC2)c(Cl)c1 (racemic),–
4.3,1.8 nM,C[C@@H]1CN(c2nc3c(-c4cc(F)c(F)c(F)c4)cc(C(F)(F)F)cc3[nH]2)CCN1c1ncccc1Br,–
493,> 40000 nM,CNC(=O)c1cnc(N2CCN(c3nc4ccc(C(F)(F)F)cc4[nH]3)CC2)c(Cl)c1,–
6290,7080 nM,N#Cc1cccnc1N1CCN(c2nc3cc(C(F)(F)F)ccc3[nH]2)CC1,–
1.6,1.2 nM,C[C@@H]1CN(c2ncc(CO)cc2Cl)CCN1c1nc2cc(C(F)(F)F)cc(NC(=O)C3CCCCC3)c2[nH]1,–
3910,8030 nM,FC(F)(F)c1ccc2[nH]c(N3CCN(c4ccncc4Cl)CC3)nc2c1,–
0.6,2.3 nM,C[C@@H]1CN(c2ncc([C@@H](C)O)cc2Cl)CCN1c1nc2c(-c3cc(F)c(F)c(F)c3)cc(C(F)(F)F)cc2[nH]1,–
3.4,3.3 nM,C[C@@H]1CN(c2ncc(Br)cc2Cl)CCN1c1nc2c(-c3cc(F)c(F)c(F)c3)cc(C(F)(F)F)cc2[nH]1,–
30,9.2 nM,C[C@@H]1CN(c2ncc(NC(=O)CO)cc2Cl)CCN1c1nc2c(-c3ccc(F)cc3)cc(C(F)(F)F)cc2[nH]1,–
> 40000,> 40000 nM,FC(F)(F)c1ccc2[nH]c(N3CCN(c4cccc(C(F)(F)F)n4)CC3)nc2c1,–
71,52 nM,Fc1ccc(Cc2cc(C(F)(F)F)cc3[nH]c(N4CCN(c5ncccc5C(F)(F)F)CC4)nc23)cc1F,–
123,194 nM,FC(F)(F)c1cccnc1N1CCN(c2nc3ccc(Br)cc3[nH]2)CC1,–
129,51 nM,FC(F)(F)c1cc(-c2cnccn2)c2nc(N3CCN(c4ncccc4C(F)(F)F)CC3)[nH]c2c1,–
141,68 nM,FC(F)(F)c1cc(-c2ccccc2)c2nc(N3CCN(c4ncccc4C(F)(F)F)CC3)[nH]c2c1,–
64,98 nM,OCc1cnc(N2CCN(c3nc4ccc(C(F)(F)F)cc4[nH]3)CC2)c(Cl)c1,–

# Second part, the compound before the results:
Compound,IC50 [3] [nM],IC50 [10],also measured
C[C@@H]1CN(c2ncc(C(O)CO)cc2Cl)CCN1c1nc2c(-c3cc(F)c(F)c(F)c3)cc(C(F)(F)F)cc2[nH]1 (mixture of isomers),0.9,0.9 nM,bioavailability [1]: 17%; Vd [2]: 1.89 L/kg; Cmax [4]: 617 ng/mL; ED50 [5]: 8.8 mg/kg; Activity [6]: Active; half-life [7]: 5.6 h; clearance [8]: 4.5 mL/min/kg; Tmax [9]: 4 h
Fc1ccc2[nH]c(N3CCN(c4ncccc4C(F)(F)F)CC3)nc2c1,> 4000,> 4000 nM,–
FC(F)(F)c1cc(N2CCCCC2)c2[nH]c(N3CCN(c4ncccc4C(F)(F)F)CC3)nc2c1,29,21 nM,–
NC(=O)c1cnc(N2CCN(c3nc4cc(C(F)(F)F)ccc4[nH]3)CC2)c(Cl)c1,430,1000 nM,–
COc1ccc(-c2cc(C(F)(F)F)cc3[nH]c(N4CCN(c5ncccc5C(F)(F)F)CC4)nc23)cn1,111,99 nM,–
FC(F)(F)c1ccc(N2CCN(c3nc4cc(C(F)(F)F)ccc4[nH]3)CC2)nc1,11300,> 40000 nM,–
Nc1ccc(-c2cc(C(F)(F)F)cc3[nH]c(N4CCN(c5ncccc5C(F)(F)F)CC4)nc23)cc1,1900,308 nM,–
FC(F)(F)c1ccc2nc(N3CCN(c4ccccc4C(F)(F)F)CC3)[nH]c2c1,2060,406 nM,–
FC(F)(F)c1cc(-c2cccs2)c2[nH]c(N3CCN(c4ncccc4C(F)(F)F)CC3)nc2c1,373,221 nM,–
FC(F)(F)c1ccc2[nH]c(N3CCN(c4ncncc4Cl)CC3)nc2c1,2110,> 40000 nM,–
C[C@@H]1CN(c2ncc(N)cc2Cl)CCN1c1nc2c(-c3ccc(F)cc3)cc(C(F)(F)F)cc2[nH]1,98,33 nM,–
FC(F)(F)c1cc(Br)c2nc(N3CCN(c4ncccc4C(F)(F)F)CC3)[nH]c2c1,131,74 nM,–
C[C@@H]1CN(c2ncccc2C(F)(F)F)CCN1c1nc2ccc(C(F)(F)F)cc2[nH]1,48,35 nM,–
FC(F)(F)c1ccc2nc(N3CCN(c4c(Cl)cncc4Cl)CC3)[nH]c2c1,1370,1990 nM,–
FC(F)(F)c1cc(C(F)(F)F)c2[nH]c(N3CCN(c4ncccc4C(F)(F)F)CC3)nc2c1,325,120 nM,–
FC(F)(F)c1ccc(CNc2cc3[nH]c(N4CCN(c5ncccc5C(F)(F)F)CC4)nc3cc2C(F)(F)F)cc1,94,141 nM,–

Compound,IC50 [3] [nM],IC50 [10],also measured
C=Cc1cnc(N2CCN(c3nc4c(-c5cc(F)c(F)c(F)c5)cc(C(F)(F)F)cc4[nH]3)[C@H](C)C2)c(Cl)c1,1.3,1.7 nM,–
FC(F)(F)c1ccc2[nH]c(N3CCN(c4ncccc4Cl)CC3)nc2c1,309,705 nM,–
FC(F)(F)c1ccc2[nH]c(N3CCN(c4c(Cl)cccc4Cl)CC3)nc2c1,> 40000,1270 nM,–
FC(F)(F)c1ccc2[nH]c(N3CCN(c4ncccc4I)CC3)nc2c1,221,310 nM,–
Fc1cc(-c2cc(C(F)(F)F)cc3[nH]c(N4CCN(c5ncccc5C(F)(F)F)CC4)nc23)cc(F)c1F,33,26 nM,–
C[C@H](O)c1cnc(N2CCN(c3nc4c(-c5cc(F)c(F)c(F)c5)cc(C(F)(F)F)cc4[nH]3)[C@H](C)C2)c(Cl)c1,2.6,3 nM,–
COC(=O)c1cnc(N2CCN(c3nc4c(-c5cc(F)c(F)c(F)c5)cc(C(F)(F)F)cc4[nH]3)[C@H](C)C2)c(Cl)c1,0.3,0.3 nM,–
CC(O)c1cnc(N2CCN(c3nc4c(-c5cc(F)c(F)c(F)c5)cc(C(F)(F)F)cc4[nH]3)[C@H](C)C2)c(C(F)(F)F)c1 (mixture of isomers),1.5,1 nM,–
N#Cc1ccc2[nH]c(N3CCN(c4ncccc4C(F)(F)F)CC3)nc2c1,3300,> 4000 nM,–
FC(F)(F)c1ccc2nc(N3CCN(c4ncccc4C(F)(F)F)CC3)n(Cc3ccccc3)c2c1,577,151 nM and 157 nM,–
Fc1cc(CNc2cc(C(F)(F)F)cc3[nH]c(N4CCN(c5ncccc5C(F)(F)F)CC4)nc23)cc(F)c1F,132,81 nM,–
FC(F)(F)c1ccc(-c2cc3[nH]c(N4CCN(c5ncccc5C(F)(F)F)CC4)nc3cc2C(F)(F)F)cc1,8240,201 nM,–
FC(F)(F)c1cc(-c2nccs2)c2nc(N3CCN(c4ncccc4C(F)(F)F)CC3)[nH]c2c1,688,454 nM,–
FC(F)(F)c1ccc2[nH]c(N3CCN(c4ccncc4C(F)(F)F)CC3)nc2c1,2380,2850 nM,–
C[C@@H]1CN(c2ncc(C(O)c3ccccc3)cc2C(F)(F)F)CCN1c1nc2c(-c3cc(F)c(F)c(F)c3)cc(C(F)(F)F)cc2[nH]1 (stereo not given in full),2.8,3.7 nM,–
